In ChEMBL document CHEMBL1135207, “Novel route to the synthesis of peptides containing 2-amino-1'-hydroxymethyl ketones and their application as cathepsin K inhibitors” (Bioorg Med Chem Lett, 2002):

How the values were obtained:
Cathepsin S = Cathepsin S (Homo sapiens, UniProt P25774); test: Binding affinity of compound was evaluated against cathepsin S.
Procathepsin L = Procathepsin L (Homo sapiens, UniProt P07711); test: Binding affinity of compound was evaluated against cathepsin L.
Procedure, shortened: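 Then Z-Phe-Arg-AMC 10 µM (at Km) added. AMC release followed kinetically (ex355/em460) at room temperature, with inhibitor-free controls. Apparent Ki by Morrison or Henderson tight-binding fit.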

Cathepsin B = Cathepsin B (Homo sapiens, UniProt P07858); test: Binding affinity against cathepsin B
Cathepsin K = biological target: T1, Cathepsin K (Homo sapiens, UniProt P43235); test: Binding affinity against cathepsin K
T1 sequence (P43235 whole entry): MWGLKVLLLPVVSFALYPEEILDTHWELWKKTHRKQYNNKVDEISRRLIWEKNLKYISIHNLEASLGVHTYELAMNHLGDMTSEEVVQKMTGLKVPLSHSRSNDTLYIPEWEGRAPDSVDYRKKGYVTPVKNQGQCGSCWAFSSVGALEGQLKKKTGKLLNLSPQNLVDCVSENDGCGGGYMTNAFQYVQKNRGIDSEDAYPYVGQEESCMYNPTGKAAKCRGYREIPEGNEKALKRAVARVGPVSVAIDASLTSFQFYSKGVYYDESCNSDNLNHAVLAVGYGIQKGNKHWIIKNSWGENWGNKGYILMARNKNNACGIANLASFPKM

Cathepsin S, sequence (P25774 whole entry): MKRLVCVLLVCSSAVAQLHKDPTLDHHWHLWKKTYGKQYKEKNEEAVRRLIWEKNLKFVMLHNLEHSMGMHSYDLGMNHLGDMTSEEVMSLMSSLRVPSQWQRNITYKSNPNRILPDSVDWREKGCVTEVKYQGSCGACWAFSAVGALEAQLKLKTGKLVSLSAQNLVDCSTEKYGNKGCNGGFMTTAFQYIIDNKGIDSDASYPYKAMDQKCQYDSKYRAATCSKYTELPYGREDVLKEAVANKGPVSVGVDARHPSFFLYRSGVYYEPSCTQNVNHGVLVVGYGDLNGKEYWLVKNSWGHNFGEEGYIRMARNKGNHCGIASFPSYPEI
Procathepsin L, sequence (P07711 whole entry): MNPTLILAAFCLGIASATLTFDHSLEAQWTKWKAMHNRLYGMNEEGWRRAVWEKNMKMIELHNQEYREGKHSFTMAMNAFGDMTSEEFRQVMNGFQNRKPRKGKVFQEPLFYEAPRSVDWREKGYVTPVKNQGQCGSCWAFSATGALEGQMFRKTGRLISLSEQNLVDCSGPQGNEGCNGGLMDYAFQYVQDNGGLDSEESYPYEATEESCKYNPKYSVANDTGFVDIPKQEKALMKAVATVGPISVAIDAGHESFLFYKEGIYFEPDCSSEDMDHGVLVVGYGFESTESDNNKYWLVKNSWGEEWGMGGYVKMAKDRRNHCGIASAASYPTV

Row | Ki (Cathepsin S) | Ki (Procathepsin L) | Ki (Cathepsin B) | Ki (Cathepsin K) | SMILES
1 | – | – | 519000 nM | 1440 nM | CC(=O)[C@H](CCc1ccccc1)NC(=O)[C@H](CC(C)C)NC(=O)OCc1ccccc1
2 | 451 nM | 6340 nM | 119000 nM | 1000 nM | CC(C)C[C@H](NC(=O)OCc1ccccc1)C(=O)N[C@@H](CCc1ccccc1)C(=O)COCc1ccccc1
3 | 88 nM | 790 nM | 1440 nM | 111 nM | CCC(C)[C@H](NC(=O)c1cccc(C(N)=O)c1)C(=O)N[C@@H](CCc1ccccc1)C(=O)CO (some centres not stated)
4 | 811 nM | 3000 nM | 32200 nM | 67 nM | CCC(C)[C@H](NC(=O)OCc1ccccc1)C(=O)N[C@@H](CCc1ccccc1)C(=O)CO (some centres not stated)
5 | 46 nM | 17 nM | 1950 nM | 3 nM | CC(C)C[C@H](NC(=O)c1ccc(CN)cc1)C(=O)N[C@@H](CCc1ccccc1)C(=O)CO

Further lines, the compound ahead of its results:

Row | SMILES | Ki (Cathepsin S) | Ki (Procathepsin L) | Ki (Cathepsin B) | Ki (Cathepsin K)
6 | COCC(=O)[C@H](CCc1ccccc1)NC(=O)[C@H](CC(C)C)NC(=O)OCc1ccccc1 | 1960 nM | 22300 nM | > 150000 nM | 607 nM
7 | CC(C)C[C@H](NC(=O)OCc1ccccc1)C(=O)N[C@@H](CCc1ccccc1)C(=O)CO | 188 nM | 640 nM | 34700 nM | 25 nM
8 | CCOCC(=O)[C@H](CCc1ccccc1)NC(=O)[C@H](CC(C)C)NC(=O)OCc1ccccc1 | 4500 nM | 16700 nM | > 150000 nM | 947 nM
9 | CCCC[C@H](NC(=O)[C@@H](NC(=O)c1cccc(C(N)=O)c1)C(C)CC)C(=O)CO (some centres not stated) | 110 nM | 760 nM | 1140 nM | 110 nM
10 | CCC(C)[C@H](NC(=O)c1cccc(CN)c1)C(=O)N[C@@H](CCc1ccccc1)C(=O)CO (some centres not stated) | 180 nM | 81 nM | 270 nM | 4 nM
11 | CCCC[C@H](NC(=O)[C@@H](NC(=O)c1ccc(CN)cc1)C(C)CC)C(=O)CO (some centres not stated) | 460 nM | 130 nM | 1250 nM | 20 nM
